pIC50: −log10 of the molar value. Active and inactive are the calls of the source. The calls are words filed in the database; no cut-off is given here.
Tests used:
Trypsin [1] = target: T1, Trypsin (Homo sapiens, UniProt P07477+P07478+P35030); assay: Binding affinity to recombinant trypsin (unknown origin) at 50 uM pre-incubated with conditioned medium for 30 mins by activity-based probe based in-gel fluorescence assay; type: protein assay
Kallikrein-13 = target: T2, Kallikrein-13 (Homo sapiens, UniProt Q9UKR3); assay: Inhibition of KLK13 (unknown origin) expressed in Pichia pastoris pre-incubated for 10 mins before Boc-ValProArg-AMC substrate addition and measured after 30 mins by fluorescence based assay
T2 sequence (Q9UKR3 whole entry): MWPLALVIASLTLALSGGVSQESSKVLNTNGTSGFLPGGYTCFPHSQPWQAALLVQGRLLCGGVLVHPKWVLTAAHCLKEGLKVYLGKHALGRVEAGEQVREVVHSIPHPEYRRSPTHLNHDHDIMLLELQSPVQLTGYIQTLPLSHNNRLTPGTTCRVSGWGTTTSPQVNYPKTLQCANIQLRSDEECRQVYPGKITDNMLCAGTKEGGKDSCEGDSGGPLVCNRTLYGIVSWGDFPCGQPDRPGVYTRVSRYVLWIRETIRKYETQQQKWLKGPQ

Trypsin [2] = target: T1, Trypsin; assay: Inhibition of trypsin (unknown origin) pre-incubated for 30 mins before N-Boc-FSR-AMC substrate addition and measured after 30 mins; type: protein assay
Detroit 562 [3] = assay: Effect on cell proliferation of human Detroit 562 cells at 100 to 500 nM incubated for 48 hrs by BrdU incorporation assay; type: ADME, cell-based; settings: detroit 562, 48 h, 0.5 µM
Kallikrein-4 [4] = target: T3, Kallikrein-4 (Homo sapiens, UniProt Q9Y5K2); assay: Binding affinity to recombinant KLK4 (unknown origin) at 50 uM pre-incubated with conditioned medium for 30 mins by activity-based probe based in-gel fluorescence assay
T3 sequence (Q9Y5K2 whole entry): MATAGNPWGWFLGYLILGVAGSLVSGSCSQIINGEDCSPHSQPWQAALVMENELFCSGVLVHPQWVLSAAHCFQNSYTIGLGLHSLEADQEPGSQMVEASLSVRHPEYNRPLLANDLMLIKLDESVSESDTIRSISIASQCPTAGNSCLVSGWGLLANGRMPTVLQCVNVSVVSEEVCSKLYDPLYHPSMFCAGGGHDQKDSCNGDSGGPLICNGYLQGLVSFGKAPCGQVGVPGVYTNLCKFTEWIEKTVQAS

Kallikrein-7 [5] = target: T4, Kallikrein-7 (Homo sapiens, UniProt P49862); assay: Binding affinity to recombinant KLK7 (unknown origin) at 50 uM pre-incubated with conditioned medium for 30 mins by activity-based probe based in-gel fluorescence assay
Target sequence in this assay (P49862 30-253 limits assumed): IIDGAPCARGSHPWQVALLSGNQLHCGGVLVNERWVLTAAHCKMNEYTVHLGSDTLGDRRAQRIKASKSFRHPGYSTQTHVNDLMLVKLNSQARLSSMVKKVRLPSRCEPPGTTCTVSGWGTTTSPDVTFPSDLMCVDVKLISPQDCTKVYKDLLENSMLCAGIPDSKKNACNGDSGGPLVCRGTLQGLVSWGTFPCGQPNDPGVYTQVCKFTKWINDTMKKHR

Kallikrein-5 = target: T5, Kallikrein-5 (Homo sapiens, UniProt Q9Y337); assay: Inhibition of KLK5 (unknown origin) expressed in Pichia pastoris pre-incubated for 10 mins before Boc-ValProArg-AMC substrate addition and measured after 30 mins by fluorescence based assay
T5 sequence (Q9Y337 whole entry): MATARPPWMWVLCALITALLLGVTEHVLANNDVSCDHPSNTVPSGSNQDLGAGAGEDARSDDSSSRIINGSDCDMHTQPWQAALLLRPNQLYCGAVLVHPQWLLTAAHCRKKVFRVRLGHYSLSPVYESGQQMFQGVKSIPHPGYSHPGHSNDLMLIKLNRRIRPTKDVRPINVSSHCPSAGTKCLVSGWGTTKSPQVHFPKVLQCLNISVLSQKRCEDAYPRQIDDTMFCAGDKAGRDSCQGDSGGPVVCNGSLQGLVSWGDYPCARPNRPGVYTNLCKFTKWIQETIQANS

CAL-27 [6] = assay: Effect on cell proliferation of human CAL27 cells at 100 to 500 nM incubated for 48 hrs by BrdU incorporation assay; type: ADME, cell-based; settings: cal-27, 48 h, 0.5 µM
[7] = target: Kallikrein-5 (Homo sapiens) (UniProt Q9Y337); assay: Binding affinity to KLK5 in human VCAP cells conditioned medium at 50 uM pre-incubated for 30 mins by activity-based probe based in-gel fluorescence assay; type: cell-based
CAL-27 [8] = assay: Effect on EMT switch in human CAL27 cells at 100 to 500 nM incubated for 48 hrs; type: ADME, cell-based; settings: cal-27, 48 h, 0.5 µM
Kallikrein-7 [9] = target: T4, Kallikrein-7; assay: Inhibition of KLK7 (unknown origin) expressed in Pichia pastoris pre-incubated for 10 mins before Leu-Leu-Val-Tyr-AMC substrate addition and measured after 30 mins by fluorescence based assay
Outline: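 KLK7 at 33 nM final in 100 mM phosphate, 0.01% Tween-20, pH 8.5, with inhibitor (1:3 dilutions) or 2% DMSO for 10 min at rt. Reaction started with Leu-Leu-Val-Tyr-AMC at 500 µM final. Fluorescence (ex 380/em 460) read every 60 s for 30 min. Triplicates.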
Target sequence in this assay (P49862 whole entry): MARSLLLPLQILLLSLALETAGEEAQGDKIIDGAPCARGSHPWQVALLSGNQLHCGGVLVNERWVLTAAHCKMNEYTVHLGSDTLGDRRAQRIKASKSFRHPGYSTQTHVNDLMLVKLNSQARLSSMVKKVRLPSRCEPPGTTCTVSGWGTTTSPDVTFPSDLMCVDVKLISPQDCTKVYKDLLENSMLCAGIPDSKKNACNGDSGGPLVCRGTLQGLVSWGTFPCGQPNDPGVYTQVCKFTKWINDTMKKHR

[10] = Stability in DMEM supplemented with 10% (v/v) fetal bovine serum at 10 uM at 37 degC assessed as half life by HPLC-MS method; type: physicochemical; settings: cattle, DMEM with 10% (v/v) fetal bovine serum
Outline: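 Compound at 10 µM (0.2% DMSO) in DMEM with 10% FBS, 2 mM L-glutamine and 1% penicillin/streptomycin, plus 10 µM triazole internal standard, held at 37 °C. Sampled hourly to 10 h, then at 24 h, by HPLC-MS in SIM mode for parent and hydrolysis product.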

Kallikrein-8 = target: T6, Kallikrein-8 (Homo sapiens, UniProt O60259); assay: Inhibition of KLK8 (unknown origin) expressed in Pichia pastoris pre-incubated for 10 mins before Boc-ValProArg-AMC substrate addition and measured after 30 mins by fluorescence based assay
T6 sequence (O60259 whole entry): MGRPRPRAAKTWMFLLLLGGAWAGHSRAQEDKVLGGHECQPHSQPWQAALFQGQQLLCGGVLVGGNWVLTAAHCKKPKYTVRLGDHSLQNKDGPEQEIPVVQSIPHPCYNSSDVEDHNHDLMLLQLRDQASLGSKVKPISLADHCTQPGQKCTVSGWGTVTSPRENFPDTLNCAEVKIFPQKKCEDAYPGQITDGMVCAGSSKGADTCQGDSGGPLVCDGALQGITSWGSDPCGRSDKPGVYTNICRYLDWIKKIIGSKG

[11] = target: T7, Prostate-specific antigen (Homo sapiens) (UniProt P07288); assay: Binding affinity to KLK3 in human LNCAP cells conditioned medium at 50 uM pre-incubated for 30 mins by activity-based probe based in-gel fluorescence assay; type: cell-based
T7 sequence (whole entry): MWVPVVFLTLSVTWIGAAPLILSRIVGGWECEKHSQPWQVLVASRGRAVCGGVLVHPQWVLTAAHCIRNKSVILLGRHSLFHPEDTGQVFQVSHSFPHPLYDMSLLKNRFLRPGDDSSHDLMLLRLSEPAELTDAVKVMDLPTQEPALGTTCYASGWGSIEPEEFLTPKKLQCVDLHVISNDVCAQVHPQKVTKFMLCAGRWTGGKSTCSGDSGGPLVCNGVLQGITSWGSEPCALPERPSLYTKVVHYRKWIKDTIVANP

Kallikrein-14 = target: T8, Kallikrein-14 (Homo sapiens, UniProt Q9P0G3); assay: Inhibition of KLK14 (unknown origin) expressed in Pichia pastoris pre-incubated for 10 mins before Boc-ValProArg-AMC substrate addition and measured after 30 mins by fluorescence based assay
T8 sequence (Q9P0G3 whole entry): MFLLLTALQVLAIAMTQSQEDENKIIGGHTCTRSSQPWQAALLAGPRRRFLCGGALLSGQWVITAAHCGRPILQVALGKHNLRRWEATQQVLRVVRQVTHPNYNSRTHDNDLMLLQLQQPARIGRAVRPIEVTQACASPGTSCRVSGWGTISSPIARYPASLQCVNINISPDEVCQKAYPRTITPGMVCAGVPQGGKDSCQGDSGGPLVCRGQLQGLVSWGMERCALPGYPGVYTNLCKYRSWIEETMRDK

Detroit 562 [12] = assay: Effect on EMT switch in human Detroit 562 cells at 100 to 500 nM incubated for 48 hrs; type: ADME, cell-based; settings: detroit 562, 48 h, 0.5 µM
Kallikrein-4 [13] = target: T3, Kallikrein-4; assay: Inhibition of N-terminal FLAG-tagged and C-terminal His tagged pro-KLK4 (unknown origin) expressed in Escherichia coli in presence of thermolysin pre-incubated for 10 mins before Boc-FSR-AMC substrate addition and measured after 20 mins by fluorescence based assay

Cc1nn(-c2ccccc2)c(C)c1NC(=O)COC(=O)Cc1c(C)[nH]c2ccccc12
Activity (Trypsin [1]): inactive | pIC50 (Kallikrein-13): < 5.00 | IC50 (Trypsin [2]): 21 µM | Activity (Detroit 562 [3]): Non-Toxic | Activity (Kallikrein-4 [4]): inactive | Activity (Kallikrein-7 [5]): inactive | pIC50 (Kallikrein-5): 5.96 | Activity (CAL-27 [6]): Non-Toxic | Activity [7]: inactive | Activity (CAL-27 [8]): Non-Toxic | pIC50 (Kallikrein-7 [9]): 4.14 | half-life at 10 µM [10]: 4.22 h | pIC50 (Kallikrein-8): < 5.00 | Activity [11]: inactive | pIC50 (Kallikrein-14): 4.99 | Activity (Detroit 562 [12]): Non-Toxic | pIC50 (Kallikrein-4 [13]): < 3.70
